Assay results reported in ChEMBL document CHEMBL1275301, “Antihypertensive activity of newer 1,4-dihydro-5-pyrimidine carboxamides: synthesis and pharmacological evaluation” (2010).
The source made the active and inactive calls. The rule behind the calls is not given here.

How the values were obtained:
Rattus norvegicus [1] = test: Antihypertensive activity against DOCA-salt induced hypertension in albino rat assessed as reduction in systolic blood pressure at 10 mg/kg, po after 300 mins by tail-cuff method; type: functional; conditions: Artery, 5 h
How it was run: (§1)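 Rats given DOCA 20 mg/kg s.c. twice weekly in olive oil for 4 weeks, with 1% w/v NaCl as drinking water, reaching systolic 160–180 mm Hg. Rats were trained in restrainer and tail-cuff sessions. Compounds in 0.5% CMC were dosed at 10 mg/kg by oral feeding needle, with vehicle and nifedipine groups. BP was read before dosing and after, with the tail warmed at 37 °C for 2–5 min. Each compound was run three times in one week and readings averaged.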

Rattus norvegicus [2] = test: Antihypertensive activity against DOCA-salt induced hypertension in albino rat assessed as reduction in systolic blood pressure at 10 mg/kg, po after 360 mins by tail-cuff method; type: functional; conditions: Artery, 6 h; how it was run: as §1
Rattus norvegicus [3] = test: Antihypertensive activity against DOCA-salt induced hypertension in albino rat assessed as reduction in systolic blood pressure at 10 mg/kg, po after 900 mins by tail-cuff method; type: functional; conditions: Artery, 15 h; how it was run: as §1
Rattus norvegicus [4] = test: Antihypertensive activity against DOCA-salt induced hypertension in albino rat assessed as reduction in systolic blood pressure at 10 mg/kg, po after 180 mins by tail-cuff method; type: functional; conditions: Artery, 3 h; how it was run: as §1
Rattus norvegicus [5] = test: Antihypertensive activity against DOCA-salt induced hypertension in albino rat assessed as reduction in systolic blood pressure at 10 mg/kg, po after 60 mins by tail-cuff method; type: functional; conditions: Artery, 1 h; how it was run: as §1
Rattus norvegicus [6] = test: Antihypertensive activity against DOCA-salt induced hypertension in albino rat assessed as reduction in systolic blood pressure at 10 mg/kg, po after 720 mins by tail-cuff method; type: functional; conditions: Artery, 12 h; how it was run: as §1
Rattus norvegicus [7] = test: Antihypertensive activity against DOCA-salt induced hypertension in albino rat assessed as reduction in systolic blood pressure at 10 mg/kg, po after 600 mins by tail-cuff method; type: functional; conditions: Artery, 10 h; how it was run: as §1
Rattus norvegicus [8] = test: Antihypertensive activity against DOCA-salt induced hypertension in albino rat assessed as reduction in systolic blood pressure at 10 mg/kg, po after 30 mins by tail-cuff method; type: functional; conditions: Artery, 0.5 h; how it was run: as §1
Rattus norvegicus [9] = test: Antihypertensive activity against DOCA-salt induced hypertension in albino rat assessed as reduction in systolic blood pressure at 10 mg/kg, po up to 360 mins by tail-cuff method; type: functional, organism-based; parameters: dose 10 mg/kg; conditions: Artery; how it was run: as §1
Rattus norvegicus [10] = test: Antihypertensive activity against DOCA-salt induced hypertension in albino rat assessed as reduction in systolic blood pressure at 10 mg/kg, po after 120 mins by tail-cuff method; type: functional; conditions: Artery, 2 h; how it was run: as §1
Rattus norvegicus [11] = test: Antihypertensive activity against DOCA-salt induced hypertension in albino rat assessed as reduction in systolic blood pressure at 10 mg/kg, po after 15 mins by tail-cuff method; type: functional; conditions: Artery, 0.25 h; how it was run: as §1
Rattus norvegicus [12] = test: Antihypertensive activity against DOCA-salt induced hypertension in albino rat assessed as reduction in systolic blood pressure at 10 mg/kg, po after 240 mins by tail-cuff method; type: functional; conditions: Artery, 4 h; how it was run: as §1

| SMILES | inhibition in vivo at 10 mg/kg (Rattus norvegicus [1]) | inhibition in vivo at 10 mg/kg (Rattus norvegicus [2]) | inhibition in vivo at 10 mg/kg (Rattus norvegicus [3]) | inhibition in vivo at 10 mg/kg (Rattus norvegicus [4]) | inhibition in vivo at 10 mg/kg (Rattus norvegicus [5]) | inhibition in vivo at 10 mg/kg (Rattus norvegicus [6]) | inhibition in vivo at 10 mg/kg (Rattus norvegicus [7]) | inhibition in vivo at 10 mg/kg (Rattus norvegicus [8]) | Activity (Rattus norvegicus [9]) | inhibition in vivo at 10 mg/kg (Rattus norvegicus [10]) | inhibition in vivo at 10 mg/kg (Rattus norvegicus [11]) | inhibition in vivo at 10 mg/kg (Rattus norvegicus [12]) |
| --- | --- | --- | --- | --- | --- | --- | --- | --- | --- | --- | --- | --- |
| COc1ccc(C2N=C(SCc3cccc(Cl)c3)NC(C)=C2C(=O)Nc2ccc(Br)cc2)cc1 (stereo not given) | 39% | 39.7% | 22.6% | 27.3% | 15.4% | 26.8% | 32.8% | 7.7% | Active | 21.1% | 3.1% | 33.8% |
| CC1=C(C(=O)Nc2ccc(F)cc2)C(c2ccc([N+](=O)[O-])cc2)N=C(SCc2ccccc2Cl)N1 (stereo not given) | 18.5% | 21.6% | 11.3% | 12.4% | 6.2% | 13.9% | 17.4% | 3.1% | Active | 8.8% | 1.5% | 15.9% |
| CC1=C(C(=O)Nc2ccc(F)cc2)C(c2ccc([N+](=O)[O-])cc2)N=C(SCc2ccccc2)N1 (stereo not given) | 38.5% | 38.7% | 21% | 23.7% | 12.3% | 27.3% | 32.3% | 7.2% | Active | 18% | 3.1% | 32.3% |
| CC1=C(C(=O)Nc2ccc(Br)cc2)C(c2ccc(Cl)cc2Cl)N=C(SCc2ccc(F)cc2)N1 (stereo not given) | 38.5% | 40.7% | 23.1% | 28.4% | 16.9% | 27.3% | 33.3% | 7.7% | Active | 22.7% | 3.6% | 36.4% |
| COc1ccc(C2N=C(SCc3ccc(Cl)cc3)NC(C)=C2C(=O)Nc2ccc(F)cc2)cc1OC (stereo not given) | 31.3% | 37.1% | 20% | 20.1% | 10.3% | 22.2% | 26.7% | 5.7% | Active | 15.5% | 3.1% | 24.1% |
| CC1=C(C(=O)Nc2ccc([N+](=O)[O-])cc2)C(c2cccc([N+](=O)[O-])c2)N=C(SCc2ccc(F)cc2)N1 (stereo not given) | 27.2% | 36.1% | 15.4% | 17.5% | 7.2% | 20.1% | 30.3% | 4.1% | Active | 13.4% | 2.6% | 22.6% |
| COc1ccc(C2N=C(SCc3ccccc3)NC(C)=C2C(=O)Nc2ccc(Br)cc2)cc1 (stereo not given) | 16.4% | 18.6% | 5.6% | 10.3% | 5.6% | 7.2% | 11.3% | 2.6% | Active | 8.2% | 1% | 13.3% |
| COc1ccc(C2N=C(SCc3ccc(F)cc3)NC(C)=C2C(=O)Nc2ccc(Br)cc2)cc1 (stereo not given) | 26.2% | 33.5% | 15.4% | 17% | 8.7% | 19.1% | 24.1% | 6.2% | Active | 12.9% | 3.6% | 22.1% |
| COc1ccc(C2N=C(SCc3ccccc3Cl)NC(C)=C2C(=O)Nc2ccc(F)cc2)cc1OC (stereo not given) | 35.9% | 39.2% | 21% | 25.3% | 11.8% | 23.2% | 30.3% | 6.2% | Active | 17% | 2.6% | 30.3% |
| CC1=C(C(=O)Nc2ccc(Br)cc2)C(c2ccc(Cl)cc2Cl)N=C(SCc2ccccc2)N1 (stereo not given) | 22.1% | 24.2% | 8.2% | 13.4% | 6.7% | 11.3% | 17.4% | 3.6% | Active | 10.3% | 1.5% | 17.4% |
